ChEMBL document CHEMBL1138994, “Probing structure/affinity relationships for the Plasmodium falciparum hexose transporter with glucose derivatives” (Bioorg Med Chem Lett, 2006)
The source made the active and inactive calls. No cut-off for these calls is given here.

Experiments:
Hexose transporter 1 = target: T1, Hexose transporter 1 (Plasmodium falciparum, UniProt O97467); assay: Inhibition of D-glucose uptake mediated by PfHT expressed in Xenopus oocytes; type: functional, cell-based, Oocyte
T1 sequence (O97467 whole entry): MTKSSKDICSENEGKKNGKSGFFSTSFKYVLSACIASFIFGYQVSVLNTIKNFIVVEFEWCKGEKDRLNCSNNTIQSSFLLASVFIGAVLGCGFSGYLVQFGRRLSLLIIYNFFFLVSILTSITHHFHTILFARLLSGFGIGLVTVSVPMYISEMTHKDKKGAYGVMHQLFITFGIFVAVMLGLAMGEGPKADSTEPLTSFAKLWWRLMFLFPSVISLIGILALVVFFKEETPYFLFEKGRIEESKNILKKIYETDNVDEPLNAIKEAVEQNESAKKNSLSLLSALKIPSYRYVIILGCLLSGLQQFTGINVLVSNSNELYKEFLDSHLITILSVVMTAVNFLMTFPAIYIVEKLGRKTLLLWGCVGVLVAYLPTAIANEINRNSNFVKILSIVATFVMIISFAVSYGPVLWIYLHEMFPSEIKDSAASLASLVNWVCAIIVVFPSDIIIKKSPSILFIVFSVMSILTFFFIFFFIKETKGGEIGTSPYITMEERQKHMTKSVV
In short: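 Oocyte-expressed PfHT assay; values are means of three experiments with standard error of the mean, or two individual experiments where marked.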

[1] = target: T2, Solute carrier family 2, facilitated glucose transporter member 1 (Homo sapiens) (UniProt P11166); assay: Inhibitory activity against GLUT1
T2 sequence (whole entry): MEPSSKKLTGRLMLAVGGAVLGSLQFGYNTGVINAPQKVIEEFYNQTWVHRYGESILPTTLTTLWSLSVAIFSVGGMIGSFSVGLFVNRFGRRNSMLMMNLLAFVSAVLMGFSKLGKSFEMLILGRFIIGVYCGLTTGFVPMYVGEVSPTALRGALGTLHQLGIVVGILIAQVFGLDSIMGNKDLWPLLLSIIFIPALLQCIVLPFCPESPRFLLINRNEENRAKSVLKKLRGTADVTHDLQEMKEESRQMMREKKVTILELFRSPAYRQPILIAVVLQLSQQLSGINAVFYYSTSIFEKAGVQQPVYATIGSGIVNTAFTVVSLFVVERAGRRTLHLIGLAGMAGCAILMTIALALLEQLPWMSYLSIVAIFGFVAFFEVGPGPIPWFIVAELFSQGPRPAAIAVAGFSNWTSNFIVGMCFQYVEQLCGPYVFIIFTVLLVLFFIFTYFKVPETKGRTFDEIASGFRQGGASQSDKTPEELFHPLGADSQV

| SMILES | Ki (Hexose transporter 1; read-out: Ki) [µM] | inhibition [1] | Ki (Hexose transporter 1; oocyte) |
| --- | --- | --- | --- |
| CCCCCCCCCCCCO[C@H]1[C@H](O)[C@@H](CO)OC(O)[C@@H]1O (stereo partly specified) | 30 | inactive |  |
| CCCCCCCCCO[C@H]1[C@H](O)[C@@H](CO)OC(O)[C@@H]1O (stereo partly specified) | 32 | inactive |  |
| C=CCOCCCCCCCO[C@H]1[C@H](O)[C@@H](CO)OC(O)[C@@H]1O (stereo partly specified) | > 500 | inactive |  |
| COC(=O)CCCCCCC#CCCCCCCCO[C@H]1[C@H](O)[C@@H](CO)OC(O)[C@@H]1O (stereo partly specified) | > 500 | inactive |  |
| CCCCCCCC/C=C/CCCCCCO[C@H]1[C@H](O)[C@@H](CO)OC(O)[C@@H]1O (stereo partly specified) | > 500 | inactive |  |
| C=CCOCCOCCO[C@H]1[C@H](O)[C@@H](CO)OC(O)[C@@H]1O (stereo partly specified) |  | inactive | Not Active |
| C=CCCCCCCCCCO[C@H]1[C@H](O)[C@@H](CO)OC(O)[C@@H]1O (stereo partly specified) | 53 | inactive |  |
| OC[C@H]1OC(O)[C@H](O)[C@@H](OCCCCCc2ccccc2)[C@@H]1O (stereo partly specified) | 64 | inactive |  |
| C=CCCCCCCCCO[C@H]1[C@H](O)[C@@H](CO)OC(O)[C@@H]1O (stereo partly specified) | 49 | inactive |  |
| CCCCCCCCCCCCCCCCCCCCO[C@H]1[C@H](O)[C@@H](CO)OC(O)[C@@H]1O (stereo partly specified) |  | inactive |  |
| CCCCc1ccc(CCCCCO[C@H]2[C@H](O)[C@@H](CO)OC(O)[C@@H]2O)cc1 (stereo partly specified) | 81 | inactive |  |
| C=CCCCCCCCO[C@H]1[C@H](O)[C@@H](CO)OC(O)[C@@H]1O (stereo partly specified) | 41 | inactive |  |
| CCCCCCCCCCCCCCO[C@H]1[C@H](O)[C@@H](CO)OC(O)[C@@H]1O (stereo partly specified) | > 500 | inactive |  |
| C=CCCCCCCCCCCO[C@H]1[C@H](O)[C@@H](CO)OC(O)[C@@H]1O (stereo partly specified) | 36 | inactive |  |
| OC[C@H]1OC(O)[C@H](O)[C@@H](OCCCCCCCCc2ccccc2)[C@@H]1O (stereo partly specified) | 148 | inactive |  |
| OC[C@H]1OC(O)[C@H](O)[C@@H](OCCCCCCCC(F)(F)C(F)(F)C(F)(F)C(F)(F)C(F)(F)C(F)(F)F)[C@@H]1O (stereo partly specified) | 130 | inactive |  |
| O=C(NCCCO[C@H]1[C@H](O)[C@@H](CO)OC(O)[C@@H]1O)C(F)(F)C(F)(F)C(F)(F)C(F)(F)C(F)(F)C(F)(F)F (stereo partly specified) |  | inactive | Not Active |
| C=CCCCCCCCCCCCCCO[C@H]1[C@H](O)[C@@H](CO)OC(O)[C@@H]1O (stereo partly specified) | 37 | inactive |  |
| CCCCCCCCCCO[C@H]1[C@H](O)[C@@H](CO)OC(O)[C@@H]1O (stereo partly specified) | 19 | inactive |  |
| C=CCCCCCCCOCCO[C@H]1[C@H](O)[C@@H](CO)OC(O)[C@@H]1O (stereo partly specified) | 590 | inactive |  |
| C=CCOCCO[C@H]1[C@H](O)[C@@H](CO)OC(O)[C@@H]1O (stereo partly specified) | > 500 | inactive |  |
| CCCCCCCCO[C@H]1[C@H](O)[C@@H](CO)OC(O)[C@@H]1O (stereo partly specified) | 30 | inactive |  |
| CCCCCCCCCCCCCCCCCCO[C@H]1[C@H](O)[C@@H](CO)OC(O)[C@@H]1O (stereo partly specified) | > 500 | inactive |  |
| OC[C@H]1OC(O)[C@H](O)[C@@H](OCCCC(F)(F)C(F)(F)C(F)(F)C(F)(F)C(F)(F)C(F)(F)F)[C@@H]1O (stereo partly specified) | > 500 | inactive |  |
| CCCCCCCCCCCO[C@H]1[C@H](O)[C@@H](CO)OC(O)[C@@H]1O (stereo partly specified) | 23 | inactive |  |
| CCCCCCCO[C@H]1[C@H](O)[C@@H](CO)OC(O)[C@@H]1O (stereo partly specified) | < 500 | inactive |  |
